# Data reported in ChEMBL document CHEMBL1137992, “Long hydrocarbon chain keto diols and diacids that favorably alter lipid disorders in vivo” (J Med Chem, 2004).
# Columns and labels:
# Rattus norvegicus [1] = test: Percentage change of HDL cholesterol levels in obese female Zucker rats after 2 weeks of pre-treatment at a dose of 100 mg/kg/day; type: functional
# In short: (§1)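 Obese female Zucker fatty rats were gavaged once daily with 30 or 100 mg/kg/day in 20% EtOH/80% PEG-200 for 2 weeks. Sera were collected after a 6 h fast, before dosing, at 1 week (orbital plexus) and at 2 weeks (cardiac puncture). HDL-C was total cholesterol multiplied by HDL area fraction from gel-filtration lipoprotein profiles. Reported as % change from pretreatment ± SEM.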
# [2] = Concentration required for inhibition of lipid synthesis in primary cultures of rat hepatocytes at 300 uM; not active; type: functional; settings: Hepatocyte
# In short: (§2)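 Primary hepatocytes from male Sprague-Dawley rats (Seglen isolation), plated at 1.5×10^5 cells/cm² on collagen in serum-containing DMEM, switched to serum-free medium after 4 h, grown overnight to monolayers. Cells incubated 4 h with 0.25 μCi [1-14C]acetate/well (1 Ci/mol final) plus 0, 1, 3, 10, 30, 100 or 300 μM compound. Lipids extracted into scintillant and counted; IC50 taken from lipid synthesis rates.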
# Rattus norvegicus [3] = test: Percentage change of non-HDL cholesterol levels in obese female Zucker rats after 2 weeks of pre-treatment at a dose of 100 mg/kg/day; type: functional
# In short: (§3)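 Female Zucker fatty rats [Crl:(Zuc)-faBR], 10–12 weeks old (400–500 g), acclimated 7 days and fed rodent chow. Dosed once daily by oral gavage in 20% EtOH/80% PEG-200 (v/v), at 0.25% of body weight, for 2 weeks. Blood taken after a 6-h fast: orbital plexus before dosing and at day 7, cardiac puncture at day 14. Serum lipoprotein cholesterol measured by Superose 6 gel filtration with on-line cholesterol detection. Values are % change from pretreatment, mean ± SEM.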
# Rattus norvegicus [4] = test: Percentage change of triglycerides in obese female Zucker rats after 1 week of pre-treatment at a dose of 100 mg/kg/day; type: functional; in short: as §3
# Rattus norvegicus [5] = test: Percentage change of HDL cholesterol levels in obese female Zucker rats after 1 week of pre-treatment at a dose of 100 mg/kg/day; type: functional; in short: as §1
# Rattus norvegicus [6] = test: Percentage change of triglycerides in obese female Zucker rats after 2 weeks of pre-treatment at a dose of 100 mg/kg/day; type: functional; in short: as §3
# Rattus norvegicus [7] = test: Percentage change of non-HDL cholesterol levels in obese female Zucker rats after 1 week of pre-treatment at a dose of 100 mg/kg/day; type: functional; in short: as §3
# Rattus norvegicus [8] = test: Percentage change of HDL cholesterol levels in obese female Zucker rats after 1 week of pre-treatment at a dose of 30 mg/kg/day; type: functional; in short: as §1
# Rattus norvegicus [9] = test: Percentage change of non-HDL cholesterol levels in obese female Zucker rats after 1 week of pre-treatment at a dose of 30 mg/kg/day; type: functional; in short: as §3
# Rattus norvegicus [10] = test: Percentage change of triglycerides in obese female Zucker rats after 1 week of pre-treatment at a dose of 30 mg/kg/day; type: functional; in short: as §3
# [11] = Concentration required for inhibition of lipid synthesis in primary cultures of rat hepatocytes; value ranges from 100-300 uM; type: functional, cell-based; settings: Hepatocyte; in short: as §2
# Rattus norvegicus [12] = test: Percentage change of HDL cholesterol levels in obese female Zucker rats after 2 weeks of pre-treatment at a dose of 30 mg/kg/day; type: functional; in short: as §1
# Rattus norvegicus [13] = test: Percentage change of triglycerides in obese female Zucker rats after 2 weeks of pre-treatment at a dose of 30 mg/kg/day; type: functional; in short: as §3
# Rattus norvegicus [14] = test: Percentage change of non-HDL cholesterol levels in obese female Zucker rats after 2 weeks of pre-treatment at a dose of 30 mg/kg/day; type: functional; in short: as §3
# [15] = Concentration required for inhibition of lipid synthesis in primary cultures of rat hepatocytes; type: functional, cell-based; settings: Hepatocyte; in short: as §2
# [16] = Concentration required for inhibition of lipid synthesis in primary cultures of rat hepatocytes; value ranges from 3-10 uM; type: functional, cell-based; settings: Hepatocyte; in short: as §2
# Rattus norvegicus [17] = test: Percentage change of HDL cholesterol levels in obese female Zucker rats after 1 week of pre-treatment at a dose of […]; type: functional
# Rattus norvegicus [18] = test: Percentage change of non-HDL cholesterol levels in obese female Zucker rats after 2 weeks of pre-treatment at a dose of 59 mg/kg/day; type: functional; in short: as §3
# Rattus norvegicus [19] = test: Percentage change of HDL cholesterol levels in obese female Zucker rats after 2 weeks of pre-treatment at a dose of 59 mg/kg/day; type: functional
# Rattus norvegicus [20] = test: Percentage change of triglycerides in obese female Zucker rats after 1 week of pre-treatment at a dose of 59 mg/kg/day; type: functional; in short: as §3
# Rattus norvegicus [21] = test: Percentage change of non-HDL cholesterol levels in obese female Zucker rats after 1 week of pre-treatment at a dose of 59 mg/kg/day; type: functional; in short: as §3
# Rattus norvegicus [22] = test: Percentage change of triglycerides in obese female Zucker rats after 2 weeks of pre-treatment at a dose of 59 mg/kg/day; type: functional; in short: as §3
# Rattus norvegicus [23] = test: Percentage change of non-HDL cholesterol levels in obese female Zucker rats after 1 week of treatment at a dose of 100 mg/kg/day; type: functional; settings: in the assay text read “30 mg/kg/day” for “100 mg/kg/day”; in short: as §3
SMILES,Change (Rattus norvegicus [1]),Change (Rattus norvegicus [3]),Change (Rattus norvegicus [4]),Change (Rattus norvegicus [5]),Change (Rattus norvegicus [6]),Change (Rattus norvegicus [7]),IC50 [15],further results
CC(CCCCC(=O)CCCCC(C)(C(=O)O)c1ccccc1)(C(=O)O)c1ccccc1 (stereo unspecified),45%,79%,-36%,43%,-8%,36%,–,inhibition at 300 µM [2]: < 50%
CC(CO)(CCCCC(=O)CCCCC(C)(CO)c1ccccc1)c1ccccc1 (stereo unspecified),–,–,–,–,–,–,–,Change (Rattus norvegicus [8]): 0%; Change (Rattus norvegicus [9]): -30%; Change (Rattus norvegicus [10]): -25%; IC50 [11]: < 300 µM; Change (Rattus norvegicus [12]): -27%; Change (Rattus norvegicus [13]): 21%; Change (Rattus norvegicus [14]): 31%
CC(C)Cc1ccc(C(C)(CCCCC(=O)CCCCC(C)(C(=O)O)c2ccc(CC(C)C)cc2)C(=O)O)cc1 (stereo unspecified),62%,-44%,-63%,11%,-66%,-40%,–,IC50 [11]: < 300 µM
CC(CCCC(=O)CCCC(C)(C(=O)O)c1ccccc1)(C(=O)O)c1ccccc1 (stereo unspecified),12%,65%,10%,-4%,27%,36%,–,inhibition at 300 µM [2]: < 50%
CC(C)(CCCCCCC(=O)CCCCCCC(C)(C)C(=O)O)C(=O)O,–,–,–,–,–,–,9 µM,–
CC(C)(CO)Cc1cccc(C(=O)c2cccc(CC(C)(C)CO)c2)c1,-11%,-5%,-29%,1%,-8%,-14%,52 µM,–
CC(C)(CCCCC(=O)CCCC(C)(C)C(=O)O)C(=O)O,–,–,–,–,–,–,8 µM,Change (Rattus norvegicus [8]): 7%; Change (Rattus norvegicus [9]): -17%; Change (Rattus norvegicus [10]): -2%; Change (Rattus norvegicus [12]): 4%; Change (Rattus norvegicus [13]): 23%; Change (Rattus norvegicus [14]): 93%
CC(C)(CO)CCCCC(=O)CCCC(C)(C)CO,48%,4%,-40%,47%,-12%,-26%,–,IC50 [16]: < 10 µM
CC(C)OC(=O)C(C)(C)Oc1ccc(C(=O)c2ccc(Cl)cc2)cc1 [FENOFIBRATE],-14%,11.6%,6%,-41%,-8%,19.8%,–,–
CC(C)(CO)CCCCC(=O)CCCCC(C)(CO)c1ccccc1 (stereo unspecified),–,–,–,–,–,–,1 µM,Change (Rattus norvegicus [8]): -18%; Change (Rattus norvegicus [9]): 17%; Change (Rattus norvegicus [10]): 18%; Change (Rattus norvegicus [12]): -5%; Change (Rattus norvegicus [13]): -8%; Change (Rattus norvegicus [14]): -8%
CC(C)(Cc1cccc(C(=O)c2cccc(CC(C)(C)C(=O)O)c2)c1)C(=O)O,–,–,–,–,–,–,–,Change (Rattus norvegicus [17]): 2%; Change (Rattus norvegicus [18]): 34%; Change (Rattus norvegicus [19]): 7%; Change (Rattus norvegicus [20]): -24%; Change (Rattus norvegicus [21]): -43%; Change (Rattus norvegicus [22]): 7%
CC(C)(CCCCCCCC(=O)CCCCCCCC(C)(C)C(=O)O)C(=O)O,86%,-45%,-85%,44%,-63%,-81%,5 µM,–
CC(C)(CCCCCC(=O)CCCCC(C)(C)C(=O)O)C(=O)O,72%,-51%,-65%,240%,-62%,-30%,3 µM,–
CC(C)(CO)CCCCCCC(=O)CCCCCCC(C)(C)CO,–,–,–,–,–,–,2 µM,Change (Rattus norvegicus [23]): -50%
CC(C)Cc1ccc(C(C)(CO)CCCCC(=O)CCCCC(C)(CO)c2ccc(CC(C)C)cc2)cc1 (stereo unspecified),6%,34%,-10%,-5%,-15%,27%,–,inhibition at 300 µM [2]: < 50%
CC(C)(CO)CCCCCC(=O)CCCCCC(C)(C)CO,–,-88%,-92%,77%,-92%,-91%,3 µM,–
CC(CO)(CCCC(=O)CCCC(C)(CO)c1ccccc1)c1ccccc1 (stereo unspecified),-11%,-32%,-20%,-14%,-17%,-18%,–,IC50 [11]: < 300 µM
Cc1ccc(C(C)(CO)CCCCC(=O)CCCCC(C)(CO)c2ccc(C)cc2)cc1 (stereo unspecified),–,–,–,–,–,–,–,Change (Rattus norvegicus [8]): -3%; Change (Rattus norvegicus [9]): 61%; Change (Rattus norvegicus [10]): 15%; IC50 [11]: < 300 µM; Change (Rattus norvegicus [12]): -2%; Change (Rattus norvegicus [13]): 0%; Change (Rattus norvegicus [14]): 46%
CC(C)(CO)CCCCCC(=O)CCCCC(C)(C)CO,78%,-78%,-85%,78%,-87%,-70%,2 µM,–
CC(C)(CO)CCCC(=O)CCCC(C)(C)CO,2%,28%,-31%,24%,10%,-22%,27 µM,–
CCCCCCCCCCCCCCSCC(=O)O [TETRADECYLTHIOACETIC ACID],–,–,–,–,–,–,43 µM,–
Cc1ccc(C(C)(CCCCC(=O)CCCCC(C)(C(=O)O)c2ccc(C)cc2)C(=O)O)cc1 (stereo unspecified),–,–,–,–,–,–,–,Change (Rattus norvegicus [8]): 0%; Change (Rattus norvegicus [9]): 0%; Change (Rattus norvegicus [10]): -11%; IC50 [11]: < 300 µM; Change (Rattus norvegicus [12]): 10%; Change (Rattus norvegicus [13]): 12%; Change (Rattus norvegicus [14]): 47%
CC(CO)(CCCCCC(=O)CCCCCC(C)(CO)c1ccccc1)c1ccccc1 (stereo unspecified),10%,9%,24%,2%,1%,29%,93 µM,–
